This is an account of results in ChEMBL document CHEMBL3045298, “Furan-2,5-dimethylene-tethered bis-imidacloprid insecticide conferring high potency” (J Agric Food Chem, 2010).

Assay [1] concerns Musca domestica. Put plainly: Insecticidal activity against Musca domestica (house fly) measured after intrathoracic compound injection in presence of cytochrome P450 inhibitor O-propyl O-(2-propynyl) phenylphosphonate. It counts as functional. In short, it runs like this:
(§1)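 Houseflies were first pretreated with the P450 inhibitor O-propyl O-(2-propynyl) phenylphosphonate, then dosed by intrathoracic injection. Lethality was scored 24 h after administration, and the 50% lethal dose was determined.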

The target of assay [2] is T1, Nicotinic acetylcholine receptor alpha 5 subunit (Musca domestica, UniProt A9XFY4).
T1 sequence (A9XFY4 whole entry): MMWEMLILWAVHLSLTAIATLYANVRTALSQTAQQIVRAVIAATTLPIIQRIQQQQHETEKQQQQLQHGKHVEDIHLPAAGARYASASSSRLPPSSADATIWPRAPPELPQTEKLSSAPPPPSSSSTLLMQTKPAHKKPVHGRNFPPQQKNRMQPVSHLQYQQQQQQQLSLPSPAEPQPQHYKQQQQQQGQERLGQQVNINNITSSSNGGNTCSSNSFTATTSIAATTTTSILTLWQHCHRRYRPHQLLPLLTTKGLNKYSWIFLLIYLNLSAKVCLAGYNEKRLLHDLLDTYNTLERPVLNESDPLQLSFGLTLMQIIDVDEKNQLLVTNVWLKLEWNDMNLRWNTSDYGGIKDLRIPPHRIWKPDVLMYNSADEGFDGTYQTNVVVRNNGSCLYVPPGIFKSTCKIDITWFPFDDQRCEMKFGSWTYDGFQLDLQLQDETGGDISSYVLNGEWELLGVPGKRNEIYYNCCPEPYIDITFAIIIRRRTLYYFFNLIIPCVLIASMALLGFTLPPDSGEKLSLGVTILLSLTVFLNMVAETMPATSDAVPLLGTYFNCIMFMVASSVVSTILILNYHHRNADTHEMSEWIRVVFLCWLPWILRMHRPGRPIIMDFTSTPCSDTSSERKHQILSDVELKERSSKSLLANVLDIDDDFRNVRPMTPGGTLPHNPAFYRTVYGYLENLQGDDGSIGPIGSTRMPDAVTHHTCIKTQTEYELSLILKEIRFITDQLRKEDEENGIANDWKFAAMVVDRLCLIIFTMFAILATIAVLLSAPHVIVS
Put plainly: Displacement of [3H]IMI from Musca domestica (house fly) brain nicotinic acetylcholine receptor. In short, it runs like this:
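Native housefly (Musca domestica) brain nAChR preparation with [3H]IMI radioligand at 5 nM (Kd 5.4 nM). IC50 is the molar concentration inhibiting 50% of specific [3H]IMI binding, fitted by iterative nonlinear least-squares regression. Ki derived as IC50/(1 + [L]/Kd).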

The test system of assay [3] is Musca domestica. The assay can be described thus: Insecticidal activity against Musca domestica (house fly) assessed as mortality at LD50 concentration intrathoracic injection in presence of cytochrome P450 inhibitor O-propyl O-(2-propynyl) phenylphosphonate. It is filed as functional. The method, boiled down:
as §1

The term LD50 denotes the dose at which mortality reaches 50%. As usually defined, the Ki is a measure of affinity in units of concentration, obtained from inhibition or displacement. A high value points to weaker binding. As usually defined, the mortality is the percentage killed. In the case of `O=[N+]([O-])/N=C1\N(Cc2ccc(Cl)nc2)CCN1Cc1ccccc1-c1ccccc1CN1CCN(Cc2ccc(Cl)nc2)/C1=N\[N+](=O)[O-]`, the LD50 in the assay with Musca domestica [1] was over 1 mg/kg. In assay [2], the affinity corresponds to a Ki of 0.8 µM. The mortality with Musca domestica [3] came out at 10%.

For `O=C(/N=C1/N(CCCCCCCCN2CCN(Cc3ccc(Cl)nc3)/C2=N\C(=O)C(F)(F)F)CCN1Cc1ccc(Cl)nc1)C(F)(F)F`, the LD50 in the assay on Musca domestica [1] was over 1 mg/kg. The same compound yielded an inhibitory constant (Ki) in assay [2] of 26 µM. For the same compound, the mortality in the assay on Musca domestica [3] was 0%.

For the compound `O=C(/N=C1/N(CCCCCCN2CCN(Cc3ccc(Cl)nc3)/C2=N/C(=O)C(F)(F)F)CCN1Cc1ccc(Cl)nc1)C(F)(F)F`, in the assay on Musca domestica [1], the median lethal dose (LD50) is over 1 mg/kg. Further, in assay [2], the Ki is 26 µM. Also, in the assay with Musca domestica [3], the mortality is recorded as 0%.

`O=[N+]([O-])/N=C1\N(Cc2ccc(Cl)nc2)CCN1Cc1cncc(CN2CCN(Cc3ccc(Cl)nc3)/C2=N\[N+](=O)[O-])c1`: the LD50 in the assay with Musca domestica [1] was over 1 mg/kg. This compound registered a Ki in assay [2] of 2.3 µM. In addition, the mortality with Musca domestica [3] is 10%.

As to `O=[N+]([O-])/N=C1/N(CCCOCCCN2CCN(Cc3ccc(Cl)nc3)/C2=N\[N+](=O)[O-])CCN1Cc1ccc(Cl)nc1`, the 50% lethal dose (LD50) with Musca domestica [1] was over 1 mg/kg. Besides, the affinity in assay [2], expressed as Ki, was 2.66 µM. Moreover, the mortality in the assay with Musca domestica [3] was determined as 0%.

For the compound `CC(C)(CCN1CCN(Cc2ccc(Cl)nc2)/C1=N\[N+](=O)[O-])CCN1CCN(Cc2ccc(Cl)nc2)/C1=N\[N+](=O)[O-]`, the LD50 in the assay with Musca domestica [1] was over 1 mg/kg. In assay [2], this compound returned an inhibition constant (Ki) of 1.46 µM. Also, in the assay on Musca domestica [3], the mortality is reported as 0%.

For the compound `O=[N+]([O-])/N=C1\N(Cc2ccc(Cl)nc2)CCN1Cc1ccc(CN2CCN(Cc3ccc(Cl)nc3)/C2=N\[N+](=O)[O-])s1`, the median lethal dose (LD50) with Musca domestica [1] worked out at 1 mg/kg. Affinity in assay [2] was put at a Ki of 0.15 µM.

As to `O=[N+]([O-])/N=C1/N(Cc2ccc(CN3CCN(Cc4ccc(Cl)nc4)/C3=N\[N+](=O)[O-])cc2)CCN1Cc1ccc(Cl)nc1`, in the assay with Musca domestica [1], the 50% lethal dose (LD50) was over 1 mg/kg. Besides, in assay [2], the affinity corresponds to a Ki of 2.27 µM. Also, the mortality in the assay with Musca domestica [3] is listed as 0%.

On to `O=[N+]([O-])/N=C1/N(CCOCCN2CCN(Cc3ccc(Cl)nc3)/C2=N\[N+](=O)[O-])CCN1Cc1ccc(Cl)nc1`, for which the LD50 with Musca domestica [1] is over 1 mg/kg. This compound also came in with an inhibitory constant (Ki) in assay [2] of 0.53 µM. The mortality in the assay with Musca domestica [3] came out at 0%.

For the compound `O=C(/N=C1/N(CCCCCCCN2CCN(Cc3ccc(Cl)nc3)/C2=N/C(=O)C(F)(F)F)CCN1Cc1ccc(Cl)nc1)C(F)(F)F`, the LD50 with Musca domestica [1] was over 1 mg/kg. Further, in assay [2], the affinity corresponds to a Ki of 2.9 µM. In addition, the mortality in the assay with Musca domestica [3] came out at 0%.

Take `O=[N+]([O-])/N=C1\N(Cc2ccc(Cl)nc2)CCN1Cc1ccc(CN2CCN(Cc3ccc(Cl)nc3)/C2=N\[N+](=O)[O-])o1`: in the assay with Musca domestica [1], the LD50 turned out to be 0.14 mg/kg. This compound also gave an inhibition constant Ki in assay [2] of 0.03 µM.

In the case of `O=C(CN1CCN(Cc2ccc(Cl)nc2)/C1=N\[N+](=O)[O-])OCCOC(=O)CN1CCN(Cc2ccc(Cl)nc2)/C1=N\[N+](=O)[O-]`, the 50% lethal dose (LD50) in the assay on Musca domestica [1] was over 1 mg/kg. The compound further yielded an inhibitory constant (Ki) in assay [2] of 1.55 µM. The mortality in the assay on Musca domestica [3] worked out at 0%.

As to `O=[N+]([O-])NC1=NCCN1Cc1ccc(Cl)nc1` [IMIDACLOPRID], in the assay on Musca domestica [1], the LD50 amounted to 0.03 mg/kg. In assay [2], this compound returned an inhibitory constant (Ki) of 0.0046 µM.

Consider `O=[N+]([O-])/N=C1\N(Cc2ccc(Cl)nc2)CCN1Cc1cccc(CN2CCN(Cc3ccc(Cl)nc3)/C2=N\[N+](=O)[O-])n1`, for which, in the assay with Musca domestica [1], the median lethal dose (LD50) is over 1 mg/kg. The compound also gave an inhibition constant (Ki) in assay [2] of 5.2 µM. Besides, the mortality in the assay on Musca domestica [3] is on record as 0%.

Turning to `O=[N+]([O-])/N=C1\N(Cc2ccc(Cl)nc2)CCN1Cc1cccc(CN2CCN(Cc3ccc(Cl)nc3)/C2=N\[N+](=O)[O-])c1`, in the assay on Musca domestica [1], the median lethal dose (LD50) is over 1 mg/kg. This compound also registered a Ki in assay [2] of 2.77 µM. Besides, the mortality with Musca domestica [3] is on record as 0%.

On to `O=[N+]([O-])/N=C1/N(Cc2ccc(Cc3ccc(CN4CCN(Cc5ccc(Cl)nc5)/C4=N\[N+](=O)[O-])cc3)cc2)CCN1Cc1ccc(Cl)nc1`, for which the 50% lethal dose (LD50) in the assay on Musca domestica [1] was over 1 mg/kg. Besides, the affinity in assay [2], expressed as Ki, was 17 µM. The mortality in the assay with Musca domestica [3] came to 0%.

As to `O=C(/N=C1/N(CCCCCN2CCN(Cc3ccc(Cl)nc3)/C2=N/C(=O)C(F)(F)F)CCN1Cc1ccc(Cl)nc1)C(F)(F)F`, the 50% lethal dose (LD50) with Musca domestica [1] was over 1 mg/kg. In assay [2], this compound registered a Ki of 16 µM. In the assay with Musca domestica [3], the mortality was determined as 0%.
